Assay results collected from several papers.
Compare with care: the assays were run in different laboratories.

SMILES | test | system | conditions | endpoint | value
C[C@]12CC[C@H]3[C@@H](CCC4=CC(=O)CC[C@@]43C)[C@@H]1CC[C@@H]2O | metabolic stability | Sprague-Dawley rat, hepatocytes | 1 µM | hepatocyte CLint | 240 µL/min/10⁶ cells
O=C1NC(=O)[C@](CNC(=O)c2cnn(-c3ccccc3)n2)(C2CC2)N1 | HPLC |  | pH 7.5 | chromatographic logD | 1.8
COc1ccc([C@@]23Oc4cc(OC)cc(OC)c4[C@@]24NC(C)=N[C@@]4(O)[C@H](C(=O)N(C)OC)[C@H]3c2ccccc2)cc1 | metabolic stability | rat, liver microsomes |  | microsomal CLint | 12.2 µL/min/mg
Cc1ncc2n1-c1ccc(Cl)cc1C(c1ccccc1F)=NC2 | metabolic stability | Sprague-Dawley rat, hepatocytes | 0.5 µM, pH 7.4 | hepatocyte CLint | 160 µL/min/10⁶ cells
CONC(=O)[C@H]1[C@@H](O)[C@@]2(O)c3c(OC)cc(OC)cc3O[C@@]2(c2ccc(OC)cc2)[C@@H]1c1ccccc1 | metabolic stability | rat, liver microsomes |  | microsomal CLint | 23.8 µL/min/mg
Cn1nccc1[C@]1(CNC(=O)c2ccc(F)c(F)c2-c2ccc(C(F)(F)F)cc2)NC(=O)NC1=O | HPLC |  | pH 7.5 | chromatographic logD | 2.3
COc1ccsc1CNCC[C@@]1(c2ccccn2)CCOC2(CCCC2)C1 |  | human, plasma | intravenous, 1.5 mg, single dose, infusion | clearance | 721 mL/min
COc1ccc2c(c1)[C@]13CCCC[C@@H]1[C@H](C2)N(C)CC3 | metabolic stability | Sprague-Dawley rat, hepatocytes | 0.5 µM, pH 7.4 | hepatocyte CLint | 97 µL/min/10⁶ cells
CNC(C)Cc1ccc2nsnc2c1 (stereo not drawn) | metabolic stability | human, liver microsomes | 0.5 µM | microsomal CLint | 13.1 µL/min/mg
